In the data set the test system is MS2 coat protein. As to the kind of experiment: apparent Kd, MS2 coat protein; higher = weaker binding; RNA-MaP array; FMN 200 µM where present. The gist of the method: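 Binding was read on Illumina sequencing-chip clusters where stalled E. coli RNA polymerase had transcribed each design. A titration of SNAP-549-labelled MS2 coat protein began at 0.7 or 1.5 nM and doubled to 3 µM, once without ligand and once with constant ligand, in 100 mM Tris-HCl pH 7.5, 80 mM KCl, 4 mM MgCl2, BSA, DTT, yeast tRNA and Tween-20. The apparent Kd is the median of filtered per-cluster binding-curve fits, based on green signal normalised to red-channel RNA signal and control-cluster median Fmax.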

[1] abbreviates: designed as: OFF switch for flavin mononucleotide, no ligand.
Setting [2] is: ligand present: flavin mononucleotide, designed as: OFF switch for flavin mononucleotide.
Where [3] appears, read: designed as: ON switch for flavin mononucleotide, no ligand.
Where [4] appears, read: ligand present: flavin mononucleotide, designed as: ON switch for flavin mononucleotide.

What is called apparent Kd is the concentration giving half-maximal binding under the conditions of the assay. In the case of “CCGCAUAUGGAGGAUAUCGUAUCGGAAACGAUACGAGAAGGCUAAACAUGAGGAUCACCCAUGUUCCUUAACGG”, the “apparent Kd” value by setting is: under setting [1], 18.1 nM; under setting [2], 18.1 nM.

As to “UAGAAUCGAGGAUAUACAUGAGGAUCACCCAUGUGUUGCCGCAUGAUGUGAUCGUCAGGUAGAAGGCGAUUAUA”, the “apparent Kd” value stood at 25.4 nM under setting [1] and 18.7 nM under setting [2].

As to “GGGCUUUGGGAGAAGGUACAUUAAAUUAGUUUAACAUGAGGAUCACCCAUGUAAGGAUAUCCCAUCUUGUAUUAUGGUACAGCC”, the “apparent Kd” value by setting is: under setting [1], 12.8 nM; under setting [2], 12.8 nM.

For “UCGUCCUCGUGCUAGGAUAUCCAUCGUAAAACAUGAGGAUCACCCAUGUAGAAAUGCGCCUACGAGGAGAAGGAGCGAUGUGGAU”, the “apparent Kd” value turned out to be 20.6 nM under setting [3] and 15.2 nM under setting [4].

Take “UAGAAUCGAGGAUAUACAUGAGGAUCACCCAUGUGUGGCCAUUUGGUGUGGUCGUCAGGUAGAAGGCGAUUACA”: the “apparent Kd” value is, setting by setting: under setting [1], 160 nM; under setting [2], 15.6 nM.

For the sequence “CGCCUGUGAGGAUAUCCAUCUGGAUCAGACUAGAUCCUGAUGGAGAAGGCACAUGAGGAUCACCCAUGUCGGCG”, the “apparent Kd” value under setting [1] was found to be 23.1 nM and the “apparent Kd” value under setting [2] turned out to be 22.4 nM.

As for “GAGUGACAUGAGGAUCACCCAUGUGAGGAUAUCGGCCGGACCUUGUUAGCUUCCACCGCGAGAAGGCACAUCGG”, the “apparent Kd” value under setting [1] is 23.3 nM and the “apparent Kd” value under setting [2] was 27.9 nM.

Turning to “GUUUAGUGAGGAUAUGUGGCAUCGAUCGAGCGCGGUCGGCUACAGAAGGCACAUGAGGAUCACCCAUGUUUCUC”, the “apparent Kd” value by setting is: under setting [1], 39.5 nM; under setting [2], 413 nM.

With “CGUUGUUCCGCAGGAUAUGCAUUGGAUUACAAUGCAGAAGGGCGAUAACAUGAGGAUCACCCAUGUGUGGACAAUAAGGAAGAG”, the “apparent Kd” value was 811 nM under setting [3] and 62.1 nM under setting [4].

For “UAAAAGACUAGCAUUCUAAAGAUCACAUGAGGAUCACCCAUGUAGGAUAUGAGCAGAAAAUCUGCUCAGAAGGACAUGCUAGUC”, the “apparent Kd” value amounted to 5.51 nM under setting [1] and 6.02 nM under setting [2].

Turning to “AUAAGCUCGUCAGGAUAUACGUCACUGUUUCGGCAGUGAGGUAUGAUCACAUGAGGAUCACCCAUGUAGAAGGGACGAGCUUAU”, the “apparent Kd” value was found to be 5.24 nM under setting [1] and 8.29 nM under setting [2].

Regarding “GGAGAUACAUGAGGAUCACCCAUGUAGGAUAUCGAGUAUAUAUAUGGCGAAAGCCAUAUAUAUAUCGAGAAGGGCGUACACACC”, the “apparent Kd” value was determined as 8.84 nM under setting [1] and 7.75 nM under setting [2].

For “CAAAGCAGUAAGGAUAUAUGGUAGCCAGUUACCGUAGAAGGUAUAACAUGAGGAUCACCCAUGUCCAUAUGAUU”, the “apparent Kd” value was found to be 56.8 nM under setting [1] and 57.7 nM under setting [2].

With “UUCGUGCAGCUUUGCUGUACGCGUACAUGAGGAUCACCCAUGUAGGAUAUGGUAGGCUUUGCUUACUAGAAGGAUAGUGUGAUU”, the “apparent Kd” value under setting [1] is 118 nM and the “apparent Kd” value under setting [2] came out at 81.8 nM.

As to “ACAUGCAUAGCGAUAUGAUCGAGAGAUCAUGUCGCUUUUAAAAGAAGGACAUGAGGAUCACCCAUGUAGGAUAUGGGAGCAUGA”, the “apparent Kd” value by setting is: under setting [3], 53.4 nM; under setting [4], 13.2 nM.

“AACAAACAUGAGGAUCACCCAUGUCAGGAUAUCGAAACAACAAACAACAAACAACAAACGAGAAGGGACAACAA”: the “apparent Kd” value is 25.6 nM under setting [1] and 28.3 nM under setting [2].

Turning to “UAUUAACACGAAGGAUAUGCUUACAUGAGGAUCACCCAUGUAUGUAUAUUGAUCCAGAGUUUUGAGCAGAAGGUCGUGAGUAAA”, the “apparent Kd” value by setting is: under setting [1], 32.2 nM; under setting [2], 153 nM.

For “UGCUAGGAUGGGUCUAAUGGACCGCAGGAUAUGCUUGUACAUGAGGAUCACCCAUGUAACAUUGUGCAGAAGGGUGGAUCCACG”, the “apparent Kd” value was 65.6 nM under setting [3] and 11.6 nM under setting [4].

Turning to “AAGUGGUUUAUAUAUAUAGAUAUCAGAAGGCGUGACAUGAGGAUCACCCAUGUGUACUGUCAUGACGAGGAUAUGACUAAUUGU”, the “apparent Kd” value runs as follows: under setting [1], 24 nM; under setting [2], 19.5 nM.

As for “GCACUGGAUGUAGGAUAUCAGGACGAUAAGUCCUGAGAAGGACAUGAGGAUCACCCAUGUACUCAAAACCAGUGCUAUAAUAUA”, the “apparent Kd” value came to 15.6 nM under setting [1] and 23.8 nM under setting [2].

For “CUAUUUAGUGCCUCAUUUACAUGAGGAUCACCCAUGUUAACUUAGGAUAUAUUUAUAUUGUUAGAGUAGAAGGAAGUACAUUUU”, the “apparent Kd” value reads like this: under setting [1], 237 nM; under setting [2], 208 nM.

For the sequence “GUUGUUUCUGAGGAUAUUAUUUUUUUCGAUUGAUAAGAAGGCAGUACAUGAGGAUCACCCAUGUGGGUUGUCUG”, the “apparent Kd” value worked out at 37.2 nM under setting [1] and 150 nM under setting [2].

With “AUGCUAGUGUGAGGAUAUUAGGCACAUGAGGAUCACCCAUGUAAGAUCAUGACGAUCACGCAUGAUAAGAAGGUACAUUAGCAU”, the “apparent Kd” value came to 40 nM under setting [1] and 47 nM under setting [2].

Turning to “AAUACACAUGAGGAUCACCCAUGUCAGGAUAUGCGGAAUAAGACUUUGGUCGAUAAAUGUAGAAGGGACGUUUA”, the “apparent Kd” value runs as follows: under setting [1], 34.3 nM; under setting [2], 33.4 nM.

For the sequence “AAAUCUCAGAUAGGAUAUAUAGGAUAACUUAAGACCUAACAUGAGGAUCACCCAUGUGAUUAUUCGUAGAAGGAUCAUUGAACC”, the “apparent Kd” value came out at 210 nM under setting [3] and 233 nM under setting [4].

As for “UCCUUGUUCUGAGGAUAUCCGCGGUUCCCAAAAGGAGAAGGCAGGACAUGAGGAUCACCCAUGUACCCAGAAAACGUGCAGAGU”, the “apparent Kd” value runs as follows: under setting [1], 9.85 nM; under setting [2], 37.4 nM.

Take “CUGCUCCGUGUAGGAUAUGCAUACAACCAAUAUGCAGAAGGACAUGAGGAUCACCCAUGUAUGUUAUUAUCACGUGAAGCGUCC”: the “apparent Kd” value under setting [1] came out at 22.6 nM and the “apparent Kd” value under setting [2] was 42.9 nM.

Take “CACGGAUAGUAGAAGGGUGACAUGAGGAUCACCCAUGUACUUAUUUAUUUAUUACUAUUUGAUACACAGGAUAUACUAUCCGUG”: the “apparent Kd” value by setting is: under setting [3], 956 nM; under setting [4], 279 nM.

Regarding “AGUCGGAGCAGAGGAUAUAUACAUGAGGAUCACCCAUGUAAAUGGAAUAGCUGGAAACAGCAAGUAUAGAAGGCUGCUCCGACA”, the “apparent Kd” value reads like this: under setting [1], 39.5 nM; under setting [2], 118 nM.

“UGAGUGUGAGGAUAUAUGGUAGGGAUGAAGGGAUAGAAUUAGUAGAAGGUACAUGAGGAUCACCCAUGUUAGGA”: the “apparent Kd” value was determined as 24.4 nM under setting [1] and 21.9 nM under setting [2].

As to “GGAUGUCAAAGACAUCCAAUACGAACAUGAGGAUCACCCAUGUAGGAUAUGCUACUCAAAGAGUAGCAGAAGGACAUGUGUCUU”, the “apparent Kd” value under setting [1] worked out at 30.6 nM and the “apparent Kd” value under setting [2] is 164 nM.

On to “UUAUGGCUAGGAUAUGCACGUGCAUGUUCAAGUCAAAGAAGACAUGAGGAUCACCCAUGUAGAAGGAGCGAUAA”, for which the “apparent Kd” value stood at 28.8 nM under setting [1] and 21.2 nM under setting [2].

On to “AAUAAACUCACAGGAUAUAGCAGAGGUCGCCUGAACUUACAGGCGACUAUGCUAGAAGGGUGACCACAUGAGGAUCACCCAUGU”, for which the “apparent Kd” value came to 974 nM under setting [3] and 170 nM under setting [4].

On to “UGUCGGAGCAGAGGAUAUUACAUGAGGAUCACCCAUGUAUGUACCAAUAGCUGGAAACAGCAAUGUAAGAAGGCUGCUCCGACA”, for which the “apparent Kd” value reads like this: under setting [1], 6 nM; under setting [2], 24.7 nM.

In the case of “GGUAGACAAAGUCUACCAAUACGAACAUGAGGAUCACCCAUGUAGGAUAUGCUACUCAAAGAGUAGCAGAAGGACAUGUGUCUU”, the “apparent Kd” value is, setting by setting: under setting [1], 29.5 nM; under setting [2], 160 nM.

“UUAUUUUGUCAAGGAUAUGUAUUAUUGAUUUGAAAACAUGAGGAUCACCCAUGUAUAUGGUGGGAACAGAAGGUGAAUGGUGAA”: the “apparent Kd” value is, setting by setting: under setting [1], 194 nM; under setting [2], 215 nM.

In the case of “UGGUACUAGGGAGGAUAUGGGAAGAUACAUGAGGAUCACCCAUGUUUAAGAAUGCCGAGAGGCAACUAGAAGGCUCUAGUACCU”, the “apparent Kd” value reads like this: under setting [3], 416 nM; under setting [4], 18.4 nM.

In the case of “UCCUCCGCAGGAUAUACAUGGGCGCCCGUCUUCAACCAUUAACAUGAGGAUCACCCAUGUAGAAGGGCGUCUCU”, the “apparent Kd” value is 16.1 nM under setting [1] and 15.5 nM under setting [2].

Turning to “UAUAUAUAGUAAGGAUAUGUAAUUAUUUCAUAAACAGAAGGUACUGACAUGAGGAUCACCCAUGUUUUAGUGUGGGCAUGUAGA”, the “apparent Kd” value reads like this: under setting [1], 79.8 nM; under setting [2], 108 nM.

For the sequence “CGCUCAAUUACUUAGGAUAGAAUCAGAAGGCGUAACAUGAGGAUCACCCAUGUAUAGACGUGUAACGAGGAUAUGAAUUGAGCG”, the “apparent Kd” value runs as follows: under setting [1], 5.36 nM; under setting [2], 5.34 nM.

With “GGAAUAAAUGCAGGAUAUACGUGGAAAGCCCUCAACAUGAGGAUCACCCAUGUAGAAGGGCAUCUCCCGACCGAAGCGGAUCUC”, the “apparent Kd” value came to 4.41 nM under setting [1] and 4.82 nM under setting [2].

Consider “AGCUAGUCAGGAUAUACGUACAUGUCAUUAGACGUGAAGGGACAUGAGGAUCACCCAUGUAGAAGGGACUAGCA”, for which the “apparent Kd” value worked out at 40 nM under setting [1] and 164 nM under setting [2].

For the sequence “CUCGUGUAAGGAUAUAUUGCAAUGACGAAAUUUGCCCUGAGAUAGAAGGUACAUGAGGAUCACCCAUGUGUCGG”, the “apparent Kd” value reads like this: under setting [1], 45.5 nM; under setting [2], 92.2 nM.

Turning to “AAAAAGUGAGGAUAUGCUGCUCGUCACUUGCGUGAUGAGUAGCAGAAGGCACAUGAGGAUCACCCAUGUAAAGA”, the “apparent Kd” value by setting is: under setting [1], 39 nM; under setting [2], 49.7 nM.

Take “GUUAUGUCAGGAUAUGCUUAUGAUGAGUGCUCAGACAUGAUGCAGAAGGGACAUGAGGAUCACCCAUGUACUGA”: the “apparent Kd” value under setting [1] worked out at 25.4 nM and the “apparent Kd” value under setting [2] was found to be 63.9 nM.

As for “UAAAUACAUGAGGAUCACCCAUGUCAGGAUAUAUUACGCCCGCCAAGCGAGCGCGUCUAUAGAAGGGACGGUGA”, the “apparent Kd” value reads like this: under setting [1], 33.3 nM; under setting [2], 33.2 nM.

For “UAGGUCGACGUAGGAUAUGUAGGAUAUUCCUACAUGAGGAUCACCCAUGUUGAAAUGGAAGAAGGACAGAAGGACGUUGACCUU”, the “apparent Kd” value is, setting by setting: under setting [3], 56.7 nM; under setting [4], 13.6 nM.

“CGUAUCGAAGAAGGAUAUCGCAACGACAGCUAGGGCUAUUCUCAACAUGAGGAUCACCCAUGUUGCGAGAAGGUCUGCUAUGCG”: the “apparent Kd” value by setting is: under setting [1], 27.9 nM; under setting [2], 50.5 nM.

(Values after the EternaBench riboswitch data.)
